Data as given in ChEMBL document CHEMBL1212834, “Pyrido[2,3-b]pyrazines, discovery of TRPV1 antagonists with reduced potential for the formation of reactive metabolites” (Bioorg Med Chem Lett, 2010).

Assays:
[1] = AUC (0 to 24 hrs) in rhesus monkey at 1 mg/kg, po; assay type: ADME, organism-based, Macaca mulatta; set-up: time < 24 hr, dose 1 mg/kg, route oral; conditions: plasma
Method in brief: (§1)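 Oral PK at the dose in the line, given as a suspension in 0.5% methocel. […] Reported as mean ± error.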

[2] = Plasma concentration in rat complete Freund's adjuvant-induced inflammation model at 3 mg/kg, po QD for 3 consecutive days measured at 2 hrs post dose on day 1; assay type: ADME, organism-based; set-up: dose 3 mg/kg, route oral
Method in brief: (§2)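 CFA (200 µL) injected intraplantar into left hind paw; next day rats dosed orally once daily for three consecutive days (1, 3 or 10 mg/kg, suspension in 0.5% methocel). Separate cohort: plasma sampled each day 2 h after dosing.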

[3] = molecular target: T1, Transient receptor potential cation channel subfamily V member 1 (Rattus norvegicus, UniProt O35433); assay type: functional, tissue-based, Sprague-Dawley, Dorsal root ganglion; conditions: read-out: IC50
T1 sequence (O35433 whole entry): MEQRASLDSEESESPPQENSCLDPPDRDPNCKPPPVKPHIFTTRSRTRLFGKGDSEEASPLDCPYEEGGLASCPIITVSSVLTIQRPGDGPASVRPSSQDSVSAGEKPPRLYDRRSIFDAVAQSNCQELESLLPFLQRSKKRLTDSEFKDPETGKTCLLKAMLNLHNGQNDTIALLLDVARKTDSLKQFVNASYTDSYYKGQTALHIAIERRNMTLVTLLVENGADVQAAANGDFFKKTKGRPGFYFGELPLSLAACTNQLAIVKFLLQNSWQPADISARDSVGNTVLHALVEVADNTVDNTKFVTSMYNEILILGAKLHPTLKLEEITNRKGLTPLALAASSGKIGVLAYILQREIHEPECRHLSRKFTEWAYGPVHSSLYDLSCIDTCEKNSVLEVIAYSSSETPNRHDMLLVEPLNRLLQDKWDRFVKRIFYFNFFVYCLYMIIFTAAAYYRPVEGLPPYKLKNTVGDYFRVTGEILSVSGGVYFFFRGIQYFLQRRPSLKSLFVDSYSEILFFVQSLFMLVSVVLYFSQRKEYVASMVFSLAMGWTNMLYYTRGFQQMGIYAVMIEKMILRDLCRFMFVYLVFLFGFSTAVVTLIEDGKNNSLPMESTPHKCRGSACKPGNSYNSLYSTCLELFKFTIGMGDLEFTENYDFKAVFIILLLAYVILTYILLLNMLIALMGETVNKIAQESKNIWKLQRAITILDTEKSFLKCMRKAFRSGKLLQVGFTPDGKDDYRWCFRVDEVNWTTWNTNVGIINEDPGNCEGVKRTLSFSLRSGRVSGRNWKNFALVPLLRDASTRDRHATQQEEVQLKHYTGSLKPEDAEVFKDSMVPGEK

[4] = Metabolic stability in rat liver microsomes assessed as compound remaining after 10 min; assay type: ADME, Microsome; conditions: read-out: Stability
[5] = tested on: Rattus norvegicus; test: Antiinflammatory activity in Sprague-Dawley rat assessed as inhibition of carrageenan-induced thermal hyperalgesia at 1 mg/kg, po administered 3.5 hrs after carrageenan challenge measured after 5 hrs; assay type: functional
Method in brief: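 Rat carrageenan-induced thermal hyperalgesia. Dosed orally as a suspension in 0.5% methocel; % inhibition reported at each dose.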

[6] = tested on: Rattus norvegicus; test: Plasma concentration in Sprague-Dawley rat carrageenan-induced thermal hyperalgesia model at 1 mg/kg, po; assay type: ADME, organism-based; set-up: dose 1 mg/kg, route oral; conditions: in vivo
Method in brief: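 Plasma sampled immediately after the carrageenan thermal hyperalgesia experiment, following oral dosing as a suspension in 0.5% methocel.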

[7] = Half life in rat at 1 mg/kg, iv; assay type: ADME, organism-based; set-up: dose 1 mg/kg, route intravenous; conditions: in vivo
Method in brief: (§3)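 IV PK at 1 mg/kg, given as a solution in 3:1 PEG300:water. Plasma half-life, clearance and volume of distribution derived.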

[8] = Volume of distribution in rat at 1 mg/kg, iv; assay type: ADME, organism-based; set-up: dose 1 mg/kg, route intravenous; conditions: in vivo
Method in brief: (§4)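 Intravenous dose of 1 mg/kg given as a solution in 3:1 PEG300:water to rat, dog or rhesus monkey. Plasma PK parameters (T1/2, clearance, Vd) derived.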

[9] = Cmax in rat at 1 mg/kg, po; assay type: ADME, organism-based; set-up: dose 1 mg/kg, route oral; conditions: in vivo; method in brief: as §1
[10] = Cmax in rat at 10 mg/kg, po; assay type: ADME, organism-based; set-up: dose 10 mg/kg, route oral; conditions: in vivo; method in brief: as §1
[11] = AUC (0 to 24 hrs) in rat at 10 mg/kg, po; assay type: ADME, organism-based; set-up: time < 24 hr, dose 10 mg/kg, route oral; conditions: plasma; method in brief: as §1
[12] = AUC (0 to 24 hrs) in rat at 100 mg/kg, po; assay type: ADME, organism-based; set-up: time < 24 hr, dose 100 mg/kg, route oral; conditions: plasma; method in brief: as §1
[13] = Clearance in dog at 1 mg/kg, iv; assay type: ADME, organism-based, Canis lupus familiaris; set-up: dose 1 mg/kg, route intravenous; conditions: in vivo; method in brief: as §3
[14] = Volume of distribution in dog at 1 mg/kg, iv; assay type: ADME, organism-based, Canis lupus familiaris; set-up: dose 1 mg/kg, route intravenous; conditions: in vivo; method in brief: as §4
[15] = Oral bioavailability in dog at 1 mg/kg; assay type: ADME, organism-based, Canis lupus familiaris; conditions: in vivo
Method in brief: (§5)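 Oral bioavailability from a 1 mg/kg po dose (suspension in 0.5% methocel), compared against a 1 mg/kg iv dose (solution in 3:1 PEG300:water).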

[16] = Cmax in dog at 1 mg/kg, po; assay type: ADME, organism-based, Canis lupus familiaris; set-up: dose 1 mg/kg, route oral; conditions: in vivo; method in brief: as §1
[17] = Half life in rhesus monkey at 1 mg/kg, iv; assay type: ADME, organism-based, Macaca mulatta; set-up: dose 1 mg/kg, route intravenous; conditions: in vivo; method in brief: as §3
[18] = Volume of distribution in rhesus monkey at 1 mg/kg, iv; assay type: ADME, organism-based, Macaca mulatta; set-up: dose 1 mg/kg, route intravenous; conditions: in vivo; method in brief: as §4
[19] = Oral bioavailability in rhesus monkey at 1 mg/kg; assay type: ADME, organism-based, Macaca mulatta; conditions: in vivo; method in brief: as §5
[20] = Cmax in rhesus monkey at 1 mg/kg, po; assay type: ADME, organism-based, Macaca mulatta; set-up: dose 1 mg/kg, route oral; conditions: in vivo; method in brief: as §1
[21] = Cmax in rat brain of complete Freund's adjuvant-induced inflammation model at 10 mg/kg, po; assay type: ADME, organism-based; set-up: dose 10 mg/kg, route oral
[22] = molecular target: Voltage-gated inwardly rectifying potassium channel KCNH2 (Homo sapiens, UniProt Q12809); test: Inhibition of human hERG
Sequence of Voltage-gated inwardly rectifying potassium channel KCNH2 (Q12809 whole entry): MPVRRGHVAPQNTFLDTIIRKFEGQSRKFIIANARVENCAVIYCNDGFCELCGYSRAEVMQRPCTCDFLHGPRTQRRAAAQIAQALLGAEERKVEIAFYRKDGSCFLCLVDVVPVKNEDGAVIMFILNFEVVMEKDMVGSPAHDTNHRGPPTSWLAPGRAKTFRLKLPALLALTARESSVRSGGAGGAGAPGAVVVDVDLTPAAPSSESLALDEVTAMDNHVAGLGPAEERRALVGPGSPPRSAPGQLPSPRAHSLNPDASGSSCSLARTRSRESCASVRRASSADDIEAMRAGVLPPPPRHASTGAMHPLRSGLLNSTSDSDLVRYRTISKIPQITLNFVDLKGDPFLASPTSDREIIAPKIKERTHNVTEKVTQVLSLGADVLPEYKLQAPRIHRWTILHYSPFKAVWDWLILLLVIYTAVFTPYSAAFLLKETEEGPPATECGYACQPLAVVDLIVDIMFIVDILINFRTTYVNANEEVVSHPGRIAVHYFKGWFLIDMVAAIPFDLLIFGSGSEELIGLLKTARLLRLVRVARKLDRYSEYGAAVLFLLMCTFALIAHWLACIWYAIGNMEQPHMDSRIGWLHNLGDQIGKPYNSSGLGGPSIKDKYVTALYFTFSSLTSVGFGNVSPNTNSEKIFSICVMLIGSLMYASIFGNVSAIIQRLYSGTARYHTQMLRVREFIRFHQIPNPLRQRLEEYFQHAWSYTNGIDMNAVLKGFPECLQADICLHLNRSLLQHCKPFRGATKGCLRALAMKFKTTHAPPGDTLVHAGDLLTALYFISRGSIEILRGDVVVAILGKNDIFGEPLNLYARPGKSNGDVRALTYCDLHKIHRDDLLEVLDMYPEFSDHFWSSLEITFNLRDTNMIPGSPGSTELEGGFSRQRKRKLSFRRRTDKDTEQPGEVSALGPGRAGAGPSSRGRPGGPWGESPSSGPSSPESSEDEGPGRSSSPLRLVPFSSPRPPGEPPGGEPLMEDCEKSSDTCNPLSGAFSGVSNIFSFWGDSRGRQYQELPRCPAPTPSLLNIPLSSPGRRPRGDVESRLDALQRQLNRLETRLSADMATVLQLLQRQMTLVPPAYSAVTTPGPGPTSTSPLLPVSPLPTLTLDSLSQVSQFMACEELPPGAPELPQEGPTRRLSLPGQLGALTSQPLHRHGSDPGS

[23] = Ratio of drug level in brain to plasma in rat at 10 mg/kg, po; assay type: ADME, organism-based; set-up: dose 10 mg/kg, route oral; conditions: read-out: BPR
[24] = tested on: Rattus norvegicus; test: Antiinflammatory activity in rat assessed as inhibition of complete Freund's adjuvant-induced hind paw edema at 3 mg/kg, po administered 1 day after complete Freund's adjuvant challenge QD for 3 consecutive days measured at 2 hrs post dose on day 1; assay type: functional
Method in brief: (§6)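 CFA 200 µL injected intraplantar into the left hind paw. From the next day, 1, 3 or 10 mg/kg po once daily for 3 days as a suspension in 0.5% methocel.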

[25] = Plasma concentration in rat complete Freund's adjuvant-induced inflammation model at 1 mg/kg, po QD for 3 consecutive days measured at 2 hrs post dose on day 2; assay type: ADME, organism-based; set-up: dose 1 mg/kg, route oral; method in brief: as §2
[26] = Plasma concentration in rat complete Freund's adjuvant-induced inflammation model at 3 mg/kg, po QD for 3 consecutive days measured at 2 hrs post dose on day 2; assay type: ADME, organism-based; set-up: dose 3 mg/kg, route oral; method in brief: as §2
[27] = Plasma concentration in rat complete Freund's adjuvant-induced inflammation model at 10 mg/kg, po at 2 hrs on second day; assay type: ADME, organism-based; set-up: dose 10 mg/kg, route oral; method in brief: as §2
[28] = Plasma concentration in rat complete Freund's adjuvant-induced inflammation model at 1 mg/kg, po at 2 hrs on third day; assay type: ADME, organism-based; set-up: dose 1 mg/kg, route oral; method in brief: as §2
[29] = Plasma concentration in rat complete Freund's adjuvant-induced inflammation model at 10 mg/kg, po at 2 hrs on third day; assay type: ADME, organism-based; set-up: dose 10 mg/kg, route oral; method in brief: as §2
[30] = Apparent permeability across MDCK cell membrane; assay type: ADME, cell-based, Canis lupus familiaris; conditions: dog
Method in brief: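 Permeability across MDCK cell monolayers, reported as Papp. Efflux ratio calculated as (B→A)/(A→B).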

[31] = tested on: Rattus norvegicus; test: Antiinflammatory activity in po dosed rat assessed as inhibition of complete Freund's adjuvant-induced hind paw edema administered 1 day after complete Freund's adjuvant challenge QD for 3 consecutive days measured at 2 hrs post dose on day 1; assay type: functional, organism-based; method in brief: as §6
[32] = tested on: Rattus norvegicus; test: Antiinflammatory activity in rat assessed as inhibition of complete Freund's adjuvant-induced hind paw edema at 1 mg/kg, po administered 1 day after complete Freund's adjuvant challenge QD for 3 consecutive days measured at 24 hrs post dose on day 3; assay type: functional; method in brief: as §6
[33] = tested on: Rattus norvegicus; test: Antiinflammatory activity in rat assessed as inhibition of complete Freund's adjuvant-induced hind paw edema at 3 mg/kg, po administered 1 day after complete Freund's adjuvant challenge QD for 3 consecutive days measured at 24 hrs post dose on day 3; assay type: functional; method in brief: as §6
[34] = tested on: Rattus norvegicus; test: Antiinflammatory activity in rat assessed as inhibition of complete Freund's adjuvant-induced hind paw edema at 10 mg/kg, po administered 1 day after complete Freund's adjuvant challenge QD for 3 consecutive days measured at 24 hrs post dose on day 3; assay type: functional; method in brief: as §6
[35] = organism: Canis familiaris; test: Cardiotoxicity in dog assessed as effect on ECG intervals at plasma concentration of up to 24 uM; assay type: toxicity, organism-based, Canis lupus familiaris
[36] = molecular target: T1, Transient receptor potential cation channel subfamily V member 1; test: Antagonist activity at Sprague-Dawley rat dorsal root ganglion TRPV1 assessed as inhibition of pH-induced receptor activation; assay type: functional, tissue-based
Method in brief: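 Rat TRPV1 activated by low pH (5.0–5.5); inhibition measured and IC50 given as the mean of ≥3 experiments.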

[37] = tested on: Liver microsomes; test: Metabolic stability in human liver microsomes assessed per mg of protein after 1 hr
[38] = tested on: Plasma; test: Covalent protein binding in rat assessed per mg of protein at 8.1 mg/kg, po after 2 to 24 hrs; conditions: in vivo
[39] = tested on: Rattus norvegicus; test: Antihyperalgesic activity in rat assessed as inhibition of complete Freund's adjuvant-induced mechanical hyperalgesia measured as differential weight bearing at 1 mg/kg, po administered 1 day after complete Freund's adjuvant challenge QD for 3 consecutive days measured at 2 hrs post dose on day 1

NC(=O)c1cnc(-c2cnc3c(Nc4ccc(C(F)(F)F)cn4)ccnc3n2)c(C(F)(F)F)c1
AUC(0-t) at 24 h [1]: 4.9 µM·h
concentration at 2 h [2]: 1200 nM
IC50 [3]: 1.3 nM
remaining at 10 min [4]: 100%
inhibition in vivo at 1 mg/kg [5]: 49%
concentration [6]: 240 nM
half-life [7]: 2.3 h
Vd [8]: 4.3 L/kg
Cmax [9]: 300 nM
Cmax [10]: 2100 nM
AUC(0-t) at 24 h [11]: 29.9 µM·h
AUC(0-t) at 24 h [12]: 268 µM·h
clearance [13]: 7.4 mL/min/kg
Vd [14]: 1.3 L/kg
bioavailability [15]: 57%
Cmax [16]: 500 nM
half-life [17]: 4.4 h
Vd [18]: 1 L/kg
bioavailability [19]: 38%
Cmax [20]: 700 nM
Cmax [21]: 300 nM
IC50 [22]: 5900 nM
Kp [23]: 0.1
inhibition in vivo at 3 mg/kg [24]: 65%
concentration at 2 h [25]: 360 nM
concentration at 2 h [26]: 1100 nM
concentration at 2 h [27]: 3120 nM
concentration at 2 h [28]: 350 nM
concentration at 2 h [29]: 4240 nM
Papp [30]: 34 ×10⁻⁶ cm/s
Activity [31]: Dose-dependent effect
inhibition in vivo at 1 mg/kg [32]: 42%
inhibition in vivo at 3 mg/kg [33]: 64%
inhibition in vivo at 10 mg/kg [34]: 70%
Activity [35]: Non-toxic
IC50 [36]: 1.3 nM
Stability [37]: 8 pmol
covalent protein binding [38]: < 10 pmol/mg
inhibition in vivo at 1 mg/kg [39]: 39%
